This passage reports IC50 and inhibition results from ChEMBL document CHEMBL3351807, “2-Phenoxychromones and prenylflavonoids from Epimedium koreanum and their inhibitory effects on LPS-induced nitric oxide and interleukin-1β production” (J Nat Prod, 2014).

What all share (type): functional, cell-based
The subject of assay [1] is RAW264.7. Briefly: Inhibition of LPS-induced NO production in mouse RAW264.7 cells after 24 hrs by Griess reagent based assay. To be noted: RAW264.7, 24 h. An outline of the steps: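 RAW 264.7 cells seeded at 2 × 10^6 cells/mL, stimulated with 1 μg/mL LPS with or without compound, 37 °C for 24 h. Supernatant nitrite measured as NO indicator: Griess reagent, room temperature 10 min, absorbance 550 nm against sodium nitrite standard curve. Viability of remaining cells by colorimetric cell counting kit. IC50 as mean of triplicate experiments.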
A general note: The Griess reaction detects nitrite, a stable product of nitric oxide.

In assay [2] the test system is RAW264.7. Briefly: Inhibition of LPS-induced IL-1beta production in mouse RAW264.7 cells after 24 hrs by ELISA. Conditions: RAW264.7, 24 h. In a few lines:
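RAW 264.7 cells at 2 × 10^6 cells/mL stimulated with 1 μg/mL LPS in presence or absence of compound, 37 °C, 24 h. IL-1β in culture medium quantified by commercial ELISA kit. Remaining-cell viability checked by colorimetric cell counting kit. IC50 as mean of triplicate experiments.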
For orientation: An ELISA detects its analyte on a solid surface through an enzyme-linked reagent.

For assay [3], the system named is RAW264.7. The experiment in a line: Inhibition of LPS-induced iNOS gene expression in mouse RAW264.7 cells at 12.5 to 50 uM after 24 hrs by RT-PCR method. In a few lines: (§1)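 Total RNA isolated with TRIZOL; single-stranded cDNA made from 2 μg total RNA, then PCR for iNOS or IL-1β transcripts. Products run on 1% agarose gels, stained with 5 μg/mL ethidium bromide. Cells LPS-stimulated, compound tested across doses.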

The subject of assay [4] is RAW264.7. Briefly: Inhibition of LPS-induced IL-1beta gene expression in mouse RAW264.7 cells at 12.5 to 50 uM after 24 hrs by RT-PCR method. An outline of the steps:
as §1

One may read the IC50 as the concentration needed to halve the response being measured. A low value points to higher potency. Turning to `COc1c(O)cc(-c2cc(=O)c3c(O)cc(O)c(CC=C(C)C)c3o2)cc1CC=C(C)C`, the values for the IC50 in the assay with RAW264.7 [1] and with RAW264.7 [2] were 16.8 µM and 8.8 µM, respectively. In addition, the inhibition result in the assay with RAW264.7 [3] and in the assay with RAW264.7 [4] was “Dose-dependent effect” throughout.

For the compound `COc1ccc(Oc2cc(=O)c3cc(O)c(CC=C(C)C)c(O)c3o2)cc1`, the IC50 in the assay on RAW264.7 [1] came to 27.5 µM; in the assay with RAW264.7 [2] it was 28.9 µM.

With `COc1cc([C@H]2OC[C@H]3[C@@H]2CO[C@H]3c2ccc(O)c(OC)c2)ccc1O` [PINORESINOL], the IC50 in the assay on RAW264.7 [1] is 39.5 µM; in the assay with RAW264.7 [2], greater than 50 µM.

As to `COc1cc2c(cc1OC)-c1c(cc(OC)c(OC)c1OC)CC2`, the concentration for half-maximal inhibition (IC50) in the assay with RAW264.7 [1] and with RAW264.7 [2] was greater than 50 µM throughout.

As for `CC1(C)C[C@@H](O)C[C@@]2(C)OC(=O)C=C12` [(+)-EPILOLIOLIDE], the IC50 in the assay on RAW264.7 [1] and in the assay on RAW264.7 [2] was greater than 50 µM throughout.

Take `CC(C)=CCc1c(O)cc(O)c2c(=O)cc(-c3cc(O)c4c(c3)C=CC(C)(C)O4)oc12`: the IC50 in the assay on RAW264.7 [1] and in the assay on RAW264.7 [2] was greater than 50 µM in each case.

In the case of `COc1ccc2c(c1)c(CC(=O)O)c(C)n2C(=O)c1ccc(Cl)cc1` [INDOMETHACIN], the results for the IC50 in the assay on RAW264.7 [1] and with RAW264.7 [2] were 15.8 µM and 18.7 µM, respectively.

For `N=C(N)NN` [PIMAGEDINE], in the assay with RAW264.7 [1], the IC50 amounted to 21.4 µM.

Consider `COc1cc2ccc3cc(OC)c(OC)c(OC)c3c2cc1OC`, for which the IC50 in the assay on RAW264.7 [1] was 49.3 µM; in the assay with RAW264.7 [2] it was greater than 50 µM.

With `CC(C)=CCc1cc(-c2cc(=O)c3c(O)cc(O)c(CC=C(C)C)c3o2)ccc1O`, the results for the IC50 with RAW264.7 [1] and in the assay with RAW264.7 [2] were 19.7 µM and 8.6 µM, respectively. Moreover, the inhibition entry with RAW264.7 [3] and in the assay with RAW264.7 [4] was “Dose-dependent effect” throughout.

Regarding `COc1cc([C@@H]2OC[C@@H]3[C@H]2CO[C@H]3c2cc(OC)c(O)c(OC)c2)cc(OC)c1O`, the IC50 was 45.6 µM in the assay on RAW264.7 [1] and greater than 50 µM in the assay on RAW264.7 [2].

Take `CC1(C)C=Cc2c(cc(O)c3c(=O)cc(Oc4ccc(O)cc4)oc23)O1`: the IC50 in the assay with RAW264.7 [1] and in the assay with RAW264.7 [2] was greater than 50 µM in each case.

As for `COc1cn2c(=O)ccc(O)c2cn1`, the half-inhibitory concentration (IC50) in the assay on RAW264.7 [1] and in the assay with RAW264.7 [2] was greater than 50 µM in each case.

Consider `COc1cc(C[C@@]2(O)CO[C@H](c3ccc(O)c(OC)c3)[C@H]2COC(C)=O)ccc1O`, for which the IC50 with RAW264.7 [1] and in the assay on RAW264.7 [2] was greater than 50 µM throughout.

In the case of `C=CCc1ccc(O)c(-c2cc(CC=C)ccc2O)c1` [MAGNOLOL], the half-maximal inhibitory concentration (IC50) in the assay with RAW264.7 [1] stood at 35.4 µM; in the assay on RAW264.7 [2], 38.9 µM.

On to `CC(=O)/C=C/[C@@]1(O)C(C)=CC(=O)CC1(C)C`, for which the half-maximal inhibitory concentration (IC50) is 38.5 µM in the assay on RAW264.7 [1] and greater than 50 µM with RAW264.7 [2].

In the case of `CC1(C)C[C@H](O)C[C@@]2(C)OC(=O)C=C12` [LOLIOLIDE], the IC50 with RAW264.7 [1] and in the assay on RAW264.7 [2] was greater than 50 µM in each case.
